This note sets out measurements from ChEMBL document CHEMBL5338759, “N-Phenyl-1-(phenylsulfonyl)-1H-1,2,4-triazol-3-amine as a New Class of HIV-1 Non-nucleoside Reverse Transcriptase Inhibitor” (J Med Chem, 2023).

Data set [1] is described as follows: Neurotoxicity in mouse primary neurons assessed as loss of MAP-2 area incubated for 48 hrs by imaging analysis. The format is toxicity, cell-based. The note with it: neuron. In outline: (§1)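 Primary E16 CD1 mouse cortex/hippocampus cultures (>95% neurons) treated at 20 days in vitro with 10X dilutions made in artificial CSF, final 0.1–10,000 nM, for 48 hr; fixed in methanol:acetic acid (97:3), stained for MAP-2; relative MAP-2 intensity and area quantified by image analysis, […] (±SD) fitted from dose response.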

Data set [2] concerns Neuron. In words: Induction of calcium accumulation at acute phase in primary mouse neuron at 1 uM. The format is functional, cell-based. Summed up:
(§2)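 Primary E16 CD1 mouse cortex/hippocampus neurons on coverslips, 14–18 days in vitro, loaded 30 min with 2 µM Fluo-4 AM in aCSF; three baseline images, then compound or vehicle in aCSF added at 1 µM final. Baseline fluorescence subtracted; changes averaged over all cells from at least triplicate runs, acute and delayed phases.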

Data set [3] has as its system Human immunodeficiency virus 1. Briefly: Antiviral activity against HIV1 harboring A17 mutant infected in human TZM-bl cells. In kind it is functional, organism-based. The note with it: for pEC50 / pIC50: Human immunodeficiency virus 1, TZM-bl. In outline: (§3)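 TZM-bl cells (2x10⁵/mL) were infected with mutant virus in the presence of 15 µg/mL DEAE-dextran. A17 (IIIB variant) was grown in H9 cells; the other mutants were NL4-3-based plasmids transfected into 293T cells, then expanded in H9 cells. Compounds were tested at 0.05–500 nM (DMSO constant within an assay) for 48 hr at 37°C. Read-out was luciferase RLU from lysed cells, with at least 6 replicates over multiple days.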

The subject of data set [4] is Human immunodeficiency virus 1. In words: Antiviral activity against wild type HIV1 IIIB infected in human TZM-bl cells. In kind it is functional, organism-based. The conditions noted are these: Human immunodeficiency virus 1, IIIB. In outline:
(§4)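 TZM-bl cells (2x10⁵/mL) infected with HIV-1 IIIB grown in H9 cells, with 15 µg/mL DEAE-dextran; serial dilutions from 10 mM DMSO stocks, DMSO held constant (0.005% or 0.05%); 37°C, 5% CO₂, 48 hr; cells lysed, luciferase RLU read.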

The test system of data set [5] is Human immunodeficiency virus. Briefly: Antiviral activity against wild type HIV IIIB infected in human TZM-bl cells. The conditions noted are these: Human immunodeficiency virus 1, IIIB. The format is functional, organism-based. In outline:
as §4

A short description of data set [6]: Neurotoxicity in mouse primary neurons assessed as loss of MAP-2 intensity at 0.0001 to 10 uM incubated for 48 hrs by semi-quantitative analysis. The conditions noted are these: neuron.
Data set [7] concerns Neuron. In words: Induction of calcium accumulation at delayed phase in primary mouse neuron at 1 uM. In kind it is functional, cell-based. Summed up:
as §2

For data set [8], the system named is TZM. In words: Cytotoxicity against human TZM-bl cells assessed as reduction in cell viability by MTS assay. In kind it is functional.
Data set [9] deals with Human immunodeficiency virus 1. In words: Antiviral activity against HIV1 harboring L100I/K103N double mutant infected in human TZM-bl cells. The format is functional, organism-based. The conditions noted are these: Human immunodeficiency virus 1, TZM-bl.
Data set [10] has as its target Human immunodeficiency virus type 1 reverse transcriptase (Human immunodeficiency virus 1, UniProt Q72547). Briefly: Inhibition of HIV1 Reverse transcriptase incubated for 30 mins by fluorescence based analysis.
Data set [11] in a line: Neurotoxicity in mouse primary neurons assessed as loss of MAP-2 intensity incubated for 48 hrs by imaging analysis. In kind it is toxicity, cell-based. The note with it: neuron. Summed up:
as §1

Data set [12] relates to TZM. In words: Cytotoxicity against human TZM-bl cells assessed as reduction in viability incubated for 48 hrs by CellTiter-Blue cell viability assay. Background: Alamar Blue is a resazurin reagent that responds to reducing activity.
For data set [13], the system named is Human immunodeficiency virus 1. In words: Antiviral activity against HIV1 harboring K103N mutant infected in human TZM-bl cells. In kind it is functional, organism-based. The conditions noted are these: Human immunodeficiency virus 1, TZM-bl. In outline:
as §3

Data set [14] has as its system Human immunodeficiency virus 1. In words: Antiviral activity against HIV1 harboring Y181C mutant infected in human TZM-bl cells. In kind it is functional, organism-based. The note with it: Human immunodeficiency virus 1, TZM-bl. In outline: as §3
Data set [15] can be described thus: Selectivity ratio of IC50 for antiviral activity against wild type HIV1 IIIB infected in human TZM-bl cells to IC50 for antiviral activity against HIV1 harboring A17 mutant infected in human TZM-bl cells. In kind it is toxicity, cell-based. The conditions noted are these: human immunodeficiency virus 1. Summed up: (§5)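 TZM-bl cells (2x10⁵/mL) with 15 µg/mL DEAE-dextran were infected with HIV-1 IIIB, A17 (K103N/Y181C) IIIB variant, or NL4-3-based NNRTI-resistant mutants. Compound was present at 0.05–500 nM (DMSO held constant, 0.005% or 0.05%) for 48 hr at 37°C, 5% CO₂.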

A short description of data set [16]: Selectivity ratio of IC50 for antiviral activity against wild type HIV1 IIIB infected in human TZM-bl cells to IC50 for antiviral activity against HIV1 harboring K103N mutant infected in human TZM-bl cells. The format is toxicity, cell-based. The conditions noted are these: human immunodeficiency virus 1. Summed up: as §5
Data set [17] is described as follows: Selectivity index, ratio of CC50 for cytotoxicity against human TZM-bl cells assessed as reduction in cell viability by MTS assay to EC50 for antiviral activity against HIV1 harboring A17 mutant infected in human TZM-bl cells. The format is toxicity, cell-based. The conditions noted are these: read-out: Ratio CC50/EC50. On the technique in general: Tetrazolium dyes change colour on reduction, which living cells bring about.

A short description of data set [18]: Selectivity ratio of IC50 for antiviral activity against wild type HIV1 IIIB infected in human TZM-bl cells to IC50 for antiviral activity against HIV1 harboring Y181C mutant infected in human TZM-bl cells. In kind it is toxicity, cell-based. The note with it: human immunodeficiency virus 1. In outline: as §5
The nature of data set [19]: Safety index, ratio of TC10 for neurotoxicity in mouse primary neurons assessed as loss of MAP-2 intensity to EC50 for antiviral activity against wild type HIV1 IIIB infected in human TZM-bl cells. The format is toxicity, cell-based. The conditions noted are these: mouse primary neurons, TZM-bl cells. In outline:
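Primary neuronal cultures from cortex/hippocampus of E16 CD1 mouse embryos (>95% neurons). Cells were then methanol:acetic acid-fixed and MAP-2 stained, and intensity was image-quantified. S-index = TC10/(100×EC50 vs HIV-1 IIIB in TZM-bl).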

Data set [20] in a line: Selectivity ratio of IC50 for antiviral activity against wild type HIV1 IIIB infected in human TZM-bl cells to IC50 for antiviral activity against HIV1 harboring L100I/K103N double mutant infected in human TZM-bl cells. The format is toxicity, cell-based. The conditions noted are these: human immunodeficiency virus 1. Summed up: as §5
Data set [21] is described as follows: Selectivity index, ratio of CC50 for cytotoxicity against human TZM-bl cells assessed as reduction in cell viability by MTS assay to EC50 for antiviral activity against wild type HIV1 IIIB infected in human TZM-bl cells. The note with it: read-out: Ratio CC50/EC50. In kind it is toxicity, cell-based.

pEC50, pIC50: −log10 of the molar value. Calls of active or inactive are those of the source. The calls are words filed in the database; no cut-off is given here. Where only a bound is given, the exact number is not on record here.

In the case of `O=C1Nc2ccc(Cl)cc2[C@@](C#CC2CC2)(C(F)(F)F)O1` [EFAVIRENZ], the TC10 in data set [1] was 0.07 µM. Moreover, the result in the data set with Neuron [2] was inactive. The values for the pEC50 in [3] and in data set [4] were 7.74 and 9.17, respectively. In addition, the pIC50 (commonly the negative decadic logarithm of the IC50, by convention in mol/L) in [5] is 9.18. Further, the Activity result in data set [6] is given as “Non-Toxic”. In addition, the outcome in the data set on Neuron [7] was Active. Also, the CC50 (as a rule, the concentration at which the toxic effect on the cells reaches its halfway point) with TZM [8] was over 5 µM.

For the molecule `Cc1cc(/C=C/C#N)cc(C)c1Nc1ccnc(Nc2ccc(C#N)cc2)n1` [RILPIVIRINE], the pIC50 in [9] is 7.85; in data set [10], 6.80; in data set [3], 9.10; in data set [4] it was 9.48; in data set [5] it was 9.46; in data set [13], 8.89. The pIC50 in data set [14] was 8.89. The TC10 was found to be 0.6 µM in [1] and 0.93 µM in data set [11]. Further, the outcome in the data set with Neuron [2] was inactive. The CC50 with TZM [12] and with TZM [8] was over 5 µM each time. Also, in data set [6], the Activity result is given as “Non-Toxic”.

For `Nc1nc(Nc2ccc(Cl)cc2)n(S(=O)(=O)c2ccc(Cl)s2)n1`, the result in data set [3] was inactive. Moreover, the pEC50 (as a rule, −log10 of the EC50, conventionally taken in molar units) in data set [4] was over 7.00.

Turning to `Cc1nc(C)c(S(=O)(=O)n2nc(Nc3ccc(C#N)c(Cl)c3)nc2N)s1`, the pEC50 was 6.51 in [3] and 9.06 in [4].

For the molecule `CC(=O)Nc1nc(C)c(S(=O)(=O)n2nc(Nc3cc(Cl)c(Cl)cc3Cl)nc2N)s1`, the pEC50 in [3] and in data set [4] was under 6.00 in each case.

As to `N#CCc1ccc2c(S(=O)(=O)n3nc(Nc4ccc(C#N)c(Cl)c4)nc3N)cccc2c1`, the values for the pEC50 in [3] and in [4] were 6.82 and 9.22, respectively.

Take `N#Cc1ccc2c(S(=O)(=O)n3nc(Nc4ccc(C#N)c(C#N)c4)nc3N)cccc2c1`: the pIC50 was 5.98 in data set [9]; 6.46 in data set [10]; 8.89 in [3]; 9.49 in data set [5]; 8.23 in data set [13]; 8.43 in data set [14]. The “Ratio IC50” value is reported as 41 in [15], 8.9 in data set [16], 140 in data set [18] and 3500 in data set [20]. The TC10 in [11] worked out at 4.5 µM. Besides, the selectivity ratio worked out at 570 in data set [17], 140 in data set [19] and 130000 in data set [21]. Moreover, the CC50 with TZM [12] was 27 µM; with TZM [8], 28 µM. Besides, the pEC50 in [4] is 9.68. In addition, in [6], the Activity entry was “Non-Toxic”.

As for `CN(C)c1cccc2c(S(=O)(=O)n3nc(Nc4ccc(Cl)cc4)nc3N)cccc12`, the negative-log EC50 (pEC50) in data set [3] was under 6.00; in [4], 7.97.

As for `N#Cc1ccc(Nc2nc(N)n(S(=O)(=O)c3c(Cl)nc4sccn34)n2)cc1`, the results for the pEC50 in data set [3] and in data set [4] were 6.15 and 8.75, respectively.

For `N#Cc1ccc2c(S(=O)(=O)n3nc(Nc4ccc(C#N)c(Cl)c4)nc3N)cccc2c1`, the selectivity ratio in data set [17] stood at 240; in data set [21], 17000. Further, the figures for the pEC50 in data set [3] and in [4] were 7.40 and 9.38, respectively. Moreover, the CC50 in the data set on TZM [8] was 6 µM.

The molecule `Cc1cc(C)c(S(=O)(=O)n2nc(Nc3ccc(Cl)cc3)nc2N)c(C)c1` showed a pEC50 in [4] of 7.49.

Take `Nc1nc(Nc2ccc(Cl)cc2)n(S(=O)(=O)c2cnn(-c3ccc(C(F)(F)F)cn3)c2)n1`: the result in [3] was inactive. In addition, in data set [4], the pEC50 is over 7.00.

`Nc1nc(Nc2ccc(Cl)cc2)nn1S(=O)(=O)c1ccc2ccccc2c1`: the pIC50 in [10] is 6.55; in data set [5] it was 8.03. Moreover, in [11], the TC10 is 6.1 µM. In data set [19], the selectivity ratio came out at 6.5. Besides, the Activity entry in data set [6] is recorded as “Non-Toxic”. Also, in the data set on TZM [8], the outcome was inactive.

As for `N#Cc1ccc(Nc2nc(N)n(S(=O)(=O)c3cccc4cc(C#N)ccc34)n2)cc1`, the pIC50 was 5.82 in [9]; 6.15 in data set [10]; 7.26 in [3]; 9.64 in data set [4]; 9.49 in data set [5]; 8.06 in [13]. Moreover, the pIC50 in data set [14] is 7.74. For the same molecule, the “Ratio IC50” value in [15] amounted to 240; in [16], 39; in data set [18] it was 80; in [20], 6700. Also, the TC10 in [1] was found to be 0.05 µM; in data set [11] it was 0.17 µM. Further, the selectivity ratio in data set [17] is 160; in data set [19], 5.4; in [21] it was 22000. Besides, the CC50 in the data set with TZM [12] and with TZM [8] was 7.8 µM in each case. The Activity entry in data set [6] is on record as “Non-Toxic”.

In the case of `N#C/C=C/c1ccc2c(S(=O)(=O)n3nc(Nc4ccc(CC#N)cc4)nc3N)cccc2c1`, the pEC50 in [3] is 7.61; in data set [4], 9.66. For the same molecule, the CC50 in the data set on TZM [8] was 0.91 µM. Also, in [21], the selectivity ratio is 4100.

Take `Cn1cnc(S(=O)(=O)n2nc(N)nc2Nc2ccc(Cl)cc2)c1`: in data set [3], the outcome was inactive. The pEC50 in [4] is over 7.00.
